Data: ChEMBL document CHEMBL1125428, “Development of 2,3-dihydro-6-(3-phenoxypropyl)-2-(2-phenylethyl)-5-benzofuranol (L-670,630) as a potent and orally active inhibitor of 5-lipoxygenase” (J Med Chem, 1992)
pIC50: −log10 of the molar value.

Assays:
[1] = target: Arachidonate 5-lipoxygenase (Homo sapiens); assay: Inhibitory activity of LTB4 production in human PMN
[2] = tested on: Rattus norvegicus; assay: Total radioactivity in tissues of male sd rats dosed orally with H-labeled compound at 21 mg/kg after 5 min in kidney; assay type: functional; details: route oral
Summary of the method: (§1)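 Male Sprague-Dawley rats received ³H-labelled drug (phenoxy ring, 3.96 μCi/mg) in PEG-400 by gavage at 21 mg/kg. Animals were killed at 5, 15, 30 min and at 1, 2, 4, 24 and 48 h. Homogenates were pooled per group, and total radioactivity was measured as the mean of duplicate combustions, in μg equiv/g. Two or three rats were used per point, except one rat at 24 and 48 h.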

[3] = tested on: Rattus norvegicus; assay: Total radioactivity in tissues of male sd rats dosed intravenously with H-labeled compound at 21 mg/kg after 1 hr in lung; assay type: functional; details: route intravenous
Summary of the method: (§2)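 Male Sprague-Dawley rats given ³H compound iv via femoral vein in PEG-400, 21 mg/kg, 3.96 μCi/mg. Killed at 2, 10, 30 min, 1, 2 and 4 h. Total radioactivity measured by combustion of composited tissue homogenates, in duplicate. Two or three rats per time point, one at 10 and 30 min.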

[4] = tested on: Rattus norvegicus; assay: Total radioactivity in tissues of male sd rats dosed orally with H-labeled compound at 21 mg/kg after 4 hr in liver; assay type: functional; details: route oral
Summary of the method: as §1

[5] = tested on: Rattus norvegicus; assay: Total radioactivity in tissues of male sd rats dosed intravenously with H-labeled compound at 21 mg/kg after 4 hr in plasma; assay type: functional; details: route intravenous
Summary of the method: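 ³H label in the phenoxy ring, dissolved in PEG-400, specific activity 3.96 μCi/mg, given iv via femoral vein at 21 mg/kg to male Sprague-Dawley rats. Animals were killed at 2, 10, 30 min, 1, 2 and 4 h. Tissues from each group were pooled and homogenized, and total radioactivity was measured by combustion, averaged over duplicate combustions. Results are expressed as μg equiv/g. Two or three rats were used per time point.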

[6] = tested on: Rattus norvegicus; assay: Total radioactivity in tissues of male sd rats dosed intravenously with H-labeled compound at 21 mg/kg after 1 hr in kidney; assay type: functional; details: route intravenous
Summary of the method: as §2

[7] = tested on: Rattus norvegicus; assay: Total radioactivity in tissues of male sd rats dosed orally with H-labeled compound at 21 mg/kg after 4 hr in plasma; assay type: functional; details: route oral
Summary of the method: as §1

[8] = tested on: Rattus norvegicus; assay: Total radioactivity in tissues of male sd rats dosed orally with H-labeled compound at 21 mg/kg after 24 hr r in plasma; assay type: functional; details: route oral
Summary of the method: as §1

[9] = tested on: Rattus norvegicus; assay: Total radioactivity in tissues of male sd rats dosed orally with H-labeled compound at 21 mg/kg after 5 min in plasma; assay type: functional; details: route oral
Summary of the method: as §1

[10] = tested on: Rattus norvegicus; assay: Percentage inhibition against antigen induced dyspnea in hyperactive inbred rat at a dose of 0.05 mg/kg; assay type: functional
Summary of the method: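 Inbred hyperreactive rats, six per group, dosed po 2 h before aerosol ovalbumin challenge, with drug suspension or vehicle (0.4% Methocel/0.5% Tween 80, 10 mL/kg). Methysergide 3 mg/kg iv given 5 min before antigen. Dyspnea duration recorded by pneumotachograph. % inhibition of duration is relative to vehicle controls. Student's t test used; ED50 from linear regression.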

[11] = tested on: Rattus norvegicus; assay: Total radioactivity in tissues of male sd rats dosed intravenously with H-labeled compound at 21 mg/kg after 30 min in plasma; assay type: functional; details: route intravenous
[12] = tested on: Rattus norvegicus; assay: Total radioactivity in tissues of male sd rats dosed orally with H-labeled compound at 21 mg/kg after 48 hr in plasma; assay type: functional; details: route oral
Summary of the method: as §1

[13] = tested on: Rattus norvegicus; assay: Total radioactivity in tissues of male sd rats dosed intravenously with H-labeled compound at 21 mg/kg after 10 min in kidney; assay type: functional; details: route intravenous
Summary of the method: as §2

[14] = tested on: Rattus norvegicus; assay: Total radioactivity in tissues of male sd rats dosed intravenously with H-labeled compound at 21 mg/kg after 2 hr in liver; assay type: functional; details: route intravenous
Summary of the method: as §2

[15] = tested on: Rattus norvegicus; assay: Total radioactivity in tissues of male sd rats dosed orally with H-labeled compound at 21 mg/kg after 15 min in kidney; assay type: functional; details: route oral
Summary of the method: as §1

[16] = tested on: Rattus norvegicus; assay: Total radioactivity in tissues of male sd rats dosed intravenously with H-labeled compound at 21 mg/kg after 2 hr in kidney; assay type: functional; details: route intravenous
Summary of the method: as §2

[17] = Peak concentration of drug in rat plasma after oral dosing at 20 mg/kg. Concentration of parent compound was measured before (free) and after (total) beta-glucuronidase treatment; total 0.5 uM; assay type: ADME, organism-based; design: dose 20 mg/kg, route oral; details: read-out: Plasma level
[18] = tested on: Rattus norvegicus; assay: Total radioactivity in tissues of male sd rats dosed intravenously with H-labeled compound at 21 mg/kg after 2 min in lung; assay type: functional; details: route intravenous
Summary of the method: as §2

[19] = tested on: Rattus norvegicus; assay: Total radioactivity in tissues of male sd rats dosed orally with H-labeled compound at 21 mg/kg after 24 hr r in liver; assay type: functional; details: route oral
Summary of the method: as §1

[20] = tested on: Rattus norvegicus; assay: Total radioactivity in tissues of male sd rats dosed orally with H-labeled compound at 21 mg/kg after 30 min in liver; assay type: functional; details: route oral
Summary of the method: as §1

[21] = tested on: Rattus norvegicus; assay: Total radioactivity in tissues of male sd rats dosed orally with H-labeled compound at 21 mg/kg after 24 hr r in kidney; assay type: functional; details: route oral
Summary of the method: as §1

[22] = target: T1, Polyunsaturated fatty acid 5-lipoxygenase (Rattus norvegicus, UniProt P12527); assay: Tested for its inhibitory activity against arachidonic acid in rat 5-lipoxygenase.
T1 sequence (P12527 whole entry): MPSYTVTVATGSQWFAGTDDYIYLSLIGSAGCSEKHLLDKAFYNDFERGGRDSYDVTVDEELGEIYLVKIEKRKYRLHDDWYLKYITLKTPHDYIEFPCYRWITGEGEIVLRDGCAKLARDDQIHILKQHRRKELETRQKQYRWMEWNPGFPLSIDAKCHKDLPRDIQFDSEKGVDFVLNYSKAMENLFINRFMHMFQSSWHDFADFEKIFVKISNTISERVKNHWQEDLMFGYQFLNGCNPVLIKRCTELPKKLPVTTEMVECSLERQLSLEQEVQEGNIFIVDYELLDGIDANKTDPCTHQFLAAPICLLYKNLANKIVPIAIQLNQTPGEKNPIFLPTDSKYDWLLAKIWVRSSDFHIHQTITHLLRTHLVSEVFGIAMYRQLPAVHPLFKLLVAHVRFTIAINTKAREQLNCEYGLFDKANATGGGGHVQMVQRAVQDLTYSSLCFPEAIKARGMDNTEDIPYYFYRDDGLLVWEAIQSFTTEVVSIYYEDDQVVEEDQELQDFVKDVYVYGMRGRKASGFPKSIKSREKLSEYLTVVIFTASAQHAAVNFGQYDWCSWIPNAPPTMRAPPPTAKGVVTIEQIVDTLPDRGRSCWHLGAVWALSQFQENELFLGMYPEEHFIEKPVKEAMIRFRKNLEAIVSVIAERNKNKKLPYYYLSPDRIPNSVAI
Summary of the method: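 10000g supernatant from rat PMN leukocytes incubated 10 min with [14C]arachidonic acid. 5-Lipoxygenase activity taken as percentage conversion to 5-HETE plus 5,12-diHETEs.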

[23] = tested on: Rattus norvegicus; assay: Total radioactivity in tissues of male sd rats dosed orally with H-labeled compound at 21 mg/kg after 15 min in liver; assay type: functional; details: route oral
Summary of the method: as §1

[24] = tested on: Rattus norvegicus; assay: Total radioactivity in tissues of male sd rats dosed intravenously with H-labeled compound at 21 mg/kg after 2 min in kidney; assay type: functional; details: route intravenous
Summary of the method: as §2

[25] = tested on: Rattus norvegicus; assay: Total radioactivity in tissues of male sd rats dosed orally with H-labeled compound at 21 mg/kg after 48 hr in kidney; assay type: functional; details: route oral
Summary of the method: as §1

[26] = tested on: Rattus norvegicus; assay: Total radioactivity in tissues of male sd rats dosed intravenously with H-labeled compound at 21 mg/kg after 30 min in liver; assay type: functional; details: route intravenous
Summary of the method: as §2

[27] = tested on: Rattus norvegicus; assay: Total radioactivity in tissues of male sd rats dosed intravenously with H-labeled compound at 21 mg/kg after 10 min in liver; assay type: functional; details: route intravenous
Summary of the method: as §2

**Q.** With `Oc1cc2c(cc1CCCOc1ccccc1)OC(CCc1ccccc1)C2` (configuration not stated) as the compound, how does the pIC50 [1] read?
**A.** The pIC50 was 8.22.

**Q.** What about the Total radioactivity [2] of the same compound?
**A.** The Total radioactivity was 9.12 ug equiv g-1.

**Q.** And the Total radioactivity [3]?
**A.** Its Total radioactivity is 40.77 ug equiv g-1.

**Q.** What about the Total radioactivity [4] of the same compound?
**A.** Its Total radioactivity is 13.77 ug equiv g-1.

**Q.** What about the Total radioactivity [5] of the same compound?
**A.** The Total radioactivity was 1.18 ug equiv g-1.

**Q.** What about the Total radioactivity [6] of the same compound?
**A.** The Total radioactivity was 11.78 ug equiv g-1.

**Q.** What about the Total radioactivity [7] of the same compound?
**A.** The Total radioactivity was 3.27 ug equiv g-1.

**Q.** What about the Total radioactivity [8] of the same compound?
**A.** Its Total radioactivity is 0.64 ug equiv g-1.

**Q.** What about the Total radioactivity [9] of the same compound?
**A.** Its Total radioactivity is 7.74 ug equiv g-1.

**Q.** And the inhibition in vivo at 0.05 mg/kg [10]?
**A.** The inhibition in vivo at 0.05 mg/kg was 50%.

**Q.** What about the Total radioactivity [11] of the same compound?
**A.** Its Total radioactivity is 5.81 ug equiv g-1.

**Q.** What about the Total radioactivity [12] of the same compound?
**A.** Its Total radioactivity is 0.82 ug equiv g-1.

**Q.** And the Total radioactivity [13]?
**A.** The Total radioactivity was 54.13 ug equiv g-1.

**Q.** And the Total radioactivity [14]?
**A.** The Total radioactivity was 3.31 ug equiv g-1.

**Q.** What about the Total radioactivity [15] of the same compound?
**A.** Its Total radioactivity is 5.5 ug equiv g-1.

**Q.** What about the Total radioactivity [16] of the same compound?
**A.** Its Total radioactivity is 1.24 ug equiv g-1.

**Q.** And the Cmax [17]?
**A.** Its Cmax is 300 nM.

**Q.** What about the Total radioactivity [18] of the same compound?
**A.** The Total radioactivity was 100.78 ug equiv g-1.

**Q.** What about the Total radioactivity [19] of the same compound?
**A.** Its Total radioactivity is 0.68 ug equiv g-1.

**Q.** What about the Total radioactivity [20] of the same compound?
**A.** Its Total radioactivity is 3.92 ug equiv g-1.

**Q.** And the Total radioactivity [21]?
**A.** Its Total radioactivity is 0.15 ug equiv g-1.

**Q.** And the pIC50 [22]?
**A.** Its pIC50 is 7.64.

**Q.** What about the Total radioactivity [23] of the same compound?
**A.** Its Total radioactivity is 7.82 ug equiv g-1.

**Q.** And the Total radioactivity [24]?
**A.** The Total radioactivity was 51.19 ug equiv g-1.

**Q.** And the Total radioactivity [25]?
**A.** Its Total radioactivity is 0.03 ug equiv g-1.

**Q.** What about the Total radioactivity [26] of the same compound?
**A.** Its Total radioactivity is 41.11 ug equiv g-1.

**Q.** What about the Total radioactivity [27] of the same compound?
**A.** Its Total radioactivity is 143.94 ug equiv g-1.
